Experimental data reported in ChEMBL document CHEMBL3271935, “Synthesis and biological activity of some broad-spectrum N-acylphenyglycine cephalosporins” (1977).
≈ marks a conversion by molar mass, not a printed value.

Tests used:
Klebsiella pneumoniae = experiment: Antibacterial activity against Klebsiella pneumoniae 4200 assessed as growth inhibition by two-fold agar dilution method; type: functional
How it was run: (§1)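 MIC (μg/mL) by twofold agar dilution on Trypticase soy agar buffered to pH 6.0.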

Escherichia coli [1] = experiment: Antibacterial activity against Escherichia coli 12140 assessed as growth inhibition by two-fold agar dilution method; type: functional; how it was run: as §1
Pseudomonas aeruginosa [2] = experiment: Antibacterial activity against Pseudomonas aeruginosa 1063 assessed as growth inhibition; type: functional
How it was run: (§2)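 Broth MIC by the standard microtiter technique in unbuffered Mueller-Hinton broth.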

Pseudomonas aeruginosa [3] = experiment: Antibacterial activity against Pseudomonas aeruginosa 1062 assessed as growth inhibition; type: functional; how it was run: as §2
Klebsiella aerogenes = experiment: Antibacterial activity against Enterobacter aerogenes ATCC 13048 assessed as growth inhibition by two-fold agar dilution method; type: functional; how it was run: as §1
Salmonella paratyphi = experiment: Antibacterial activity against Salmonella paratyphi ATCC 12176 assessed as growth inhibition by two-fold agar dilution method; type: functional, Salmonella enterica subsp. enterica serovar Paratyphi A; settings: Salmonella enterica
How it was run: (§3)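 Twofold agar dilution on Trypticase soy agar buffered to pH 6.0. MIC reported in μg/mL.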

Pseudomonas aeruginosa [4] = experiment: Antibacterial activity against Pseudomonas aeruginosa 1106 assessed as growth inhibition; type: functional; how it was run: as §2
Pseudomonas aeruginosa [5] = experiment: Antibacterial activity against Pseudomonas aeruginosa 219 assessed as growth inhibition; type: functional; how it was run: as §2
Escherichia coli [6] = experiment: Antibacterial activity against Escherichia coli 12140 infected in sc dosed mouse administered at 1 to 5 hrs measured for 3 days; type: functional; settings: Escherichia coli, 12140, sc; read-out: PD50
How it was run: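 Mice infected intraperitoneally with about 2×10^3 organisms per mouse of E. coli 12140 culture diluted in 5% hog gastric mucin, giving uniformly lethal infection. Fourfold dilutions given subcutaneously in equally divided portions at 1 and 5 h postinfection, five groups per compound. Survivors observed 3 days. PD50 is total dose (mg/kg) protecting 50%, calculated by Litchfield–Wilcoxon method.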

Pseudomonas aeruginosa [7] = experiment: Antibacterial activity against Pseudomonas aeruginosa 1504 assessed as growth inhibition; type: functional; how it was run: as §2
Pseudomonas aeruginosa [8] = experiment: Antibacterial activity against Pseudomonas aeruginosa 864 assessed as growth inhibition; type: functional; how it was run: as §2
Pseudomonas aeruginosa [9] = experiment: Antibacterial activity against Pseudomonas aeruginosa 647 assessed as growth inhibition; type: functional; how it was run: as §2
Morganella morganii = experiment: Antibacterial activity against indole positive Proteus morganii 179 assessed as growth inhibition by two-fold agar dilution method; type: functional; how it was run: as §1
Staphylococcus aureus = experiment: Antibacterial activity against penicillin G resistant Staphylococcus aureus HH 127 assessed as growth inhibition by two-fold agar dilution method; type: functional; how it was run: as §3
Pseudomonas aeruginosa [10] = experiment: Antibacterial activity against Pseudomonas aeruginosa HH 63 assessed as growth inhibition by two-fold agar dilution method; type: functional; how it was run: as §1
Pseudomonas aeruginosa [11] = experiment: Antibacterial activity against Pseudomonas aeruginosa 1042 assessed as growth inhibition; type: functional; how it was run: as §2

| Structure (SMILES) | MIC (Klebsiella pneumoniae) [µg/mL] | MIC (Escherichia coli [1]) [µg/mL] | MIC (Pseudomonas aeruginosa [2]) [µg/mL] | MIC (Pseudomonas aeruginosa [3]) [µg/mL] | MIC (Klebsiella aerogenes) [µg/mL] | MIC (Salmonella paratyphi) [µg/mL] | MIC (Pseudomonas aeruginosa [4]) [µg/mL] | MIC (Pseudomonas aeruginosa [5]) [µg/mL] | ED50 (Escherichia coli [6]) [mg/kg] | MIC (Pseudomonas aeruginosa [7]) [µg/mL] | MIC (Pseudomonas aeruginosa [8]) [µg/mL] | MIC (Pseudomonas aeruginosa [9]) [µg/mL] | MIC (Morganella morganii) [µg/mL] | MIC (Staphylococcus aureus) [µg/mL] | MIC (Pseudomonas aeruginosa [10]) [µg/mL] | MIC (Pseudomonas aeruginosa [11]) [µg/mL] |
| --- | --- | --- | --- | --- | --- | --- | --- | --- | --- | --- | --- | --- | --- | --- | --- | --- |
| CC1(C)S[C@@H]2[C@H](NC(=O)C(C(=O)O)c3ccccc3)C(=O)N2[C@H]1C(=O)O (stereo partly drawn) [CARBENICILLIN] | 6.3 (≈ 16.6 µM) | 6.3 (≈ 16.6 µM) | 63 (≈ 166 µM) | 63 (≈ 166 µM) | 12.5 (≈ 33 µM) | 6.3 (≈ 16.6 µM) | 125 (≈ 330 µM) | 63 (≈ 166 µM) | 25 | 63 (≈ 166 µM) | 500 (≈ 1320 µM) | 63 (≈ 166 µM) | 0.8 (≈ 2.11 µM) | 3.1 (≈ 8.19 µM) | 50 (≈ 132 µM) | 63 (≈ 166 µM) |
| Cn1nnnc1SCC1=C(C(=O)[O-])N2C(=O)[C@@H](NC(=O)C(NC(=O)CSCC(=O)[O-])c3ccccc3)[C@H]2SC1.[Na+].[Na+] (stereo partly drawn) | 3.1 | 6.3 | > 500 | 500 | 3.1 | 3.1 | > 500 | 500 | 50 | 500 | > 500 | > 500 | 1.6 | 3.1 | > 200 | > 500 |
| CC(=O)OCC1=C(C(=O)[O-])N2C(=O)[C@@H](NC(=O)C(NC(=O)COCC(=O)[O-])c3ccccc3)[C@H]2SC1.[Na+].[Na+] (stereo partly drawn) | 3.1 | 6.3 |  |  | 12.5 | 12.5 |  |  | 21.5 |  |  |  | 12.5 | 3.1 | > 200 |  |
| CC(=O)OCC1=C(C(=O)[O-])N2C(=O)[C@@H](NC(=O)C(NC(=O)[C@H]3C[C@H]3C(=O)[O-])c3ccccc3)[C@H]2SC1.[Na+].[Na+] (mixture of isomers) | 3.1 | 12.5 |  |  | 12.5 | 6.3 |  |  | 25 |  |  |  | 12.5 | 6.3 | > 200 |  |
| Cn1nnnc1SCC1=C(C(=O)[O-])N2C(=O)[C@@H](NC(=O)C(NC(=O)C3OC3C(=O)[O-])c3ccccc3)[C@H]2SC1.[Na+].[Na+] (mixture of isomers) | 0.8 | 0.8 | 500 | 63 | 1.6 | 1.6 | 500 | 125 | 7 | 63 | 500 | 63 | 0.4 | 6.3 | 50 | 63 |
| Cn1nnnc1SCC1=C(C(=O)[O-])N2C(=O)[C@@H](NC(=O)C(NC(=O)C3CCC(C(=O)[O-])O3)c3ccccc3)[C@H]2SC1.[Na+].[Na+] (mixture of isomers) | 1.6 | 3.1 | 250 | 125 | 3.1 | 3.1 | 500 | 125 | 25 | 63 | 500 | 125 | 1.6 | 3.1 | 100 | 125 |
| CC(=O)OCC1=C(C(=O)[O-])N2C(=O)[C@@H](NC(=O)C(NC(=O)C3OC3C(=O)[O-])c3ccccc3)[C@H]2SC1.[Na+].[Na+] (single isomer, unassigned; diastereomer 1) | 0.8 | 1.6 |  |  | 3.1 | 1.6 |  |  | 12.5 |  |  |  | 3.1 | 6.3 | 100 |  |
| CC(=O)OCC1=C(C(=O)[O-])N2C(=O)[C@@H](NC(=O)C(NC(=O)CCCC(=O)[O-])c3ccccc3)[C@H]2SC1.[Na+].[Na+] (stereo partly drawn) | 25 | 50 |  |  | 100 | 25 |  |  | 100 |  |  |  | > 200 | 6.3 | > 200 |  |
| CC(=O)OCC1=C(C(=O)O)N2C(=O)[C@@H](NC(=O)C(NC(=O)CSCC(=O)O)c3ccccc3)[C@H]2SC1 (stereo partly drawn) | 6.3 (≈ 11.7 µM) | 12.5 (≈ 23.3 µM) |  |  | 25 (≈ 46.5 µM) | 6.3 (≈ 11.7 µM) |  |  | 64 |  |  |  | 12.5 (≈ 23.3 µM) | 3.1 (≈ 5.77 µM) | > 200 |  |
| Cn1nnnc1SCC1=C(C(=O)O)N2C(=O)[C@@H](NC(=O)C(N)c3ccccc3)[C@H]2SC1 (stereo partly drawn) | 1.6 (≈ 3.47 µM) | 3.1 (≈ 6.72 µM) |  |  | 1.6 (≈ 3.47 µM) | 1.6 (≈ 3.47 µM) |  |  | 1.4 |  |  |  | 6.3 (≈ 13.7 µM) | 3.1 (≈ 6.72 µM) | > 200 |  |
| Cn1nnnc1SCC1=C(C(=O)[O-])N2C(=O)[C@@H](NC(=O)C(NC(=O)C3CO3)c3ccccc3)[C@H]2SC1.[Na+] (mixture of isomers) | 6.3 | 12.5 | > 500 | > 500 | 12.5 | 6.3 | > 500 | > 500 | 45 | 500 | > 500 | > 500 | 3.1 | 1.6 | 200 | > 500 |
| Cn1nnnc1SCC1=C(C(=O)[O-])N2C(=O)[C@@H](NC(=O)[C@H](NC(=O)[C@H]3O[C@@H]3C(=O)[O-])c3ccccc3)[C@H]2SC1.[Na+].[Na+] (mixture of isomers) | 12.5 | 25 |  |  | 25 | 12.5 |  |  | 150 |  |  |  | 25 | 1.6 | > 200 |  |
| CC(=O)OCC1=C(C(=O)O)N2C(=O)[C@@H](NC(=O)Cc3cccs3)[C@H]2SC1 [CEPHALOTHIN] | 1.6 (≈ 4.04 µM) | 3.1 (≈ 7.82 µM) |  |  | 12.5 (≈ 31.5 µM) | 0.8 (≈ 2.02 µM) |  |  | 50 |  |  |  | > 200 | 0.2 (≈ 0.504 µM) | > 200 |  |
| CC(=O)OCC1=C(C(=O)O)N2C(=O)[C@@H](NC(=O)[C@H](N)c3ccccc3)[C@H]2SC1 [CEPHALOGLYCIN] | 3.1 (≈ 7.65 µM) | 3.1 (≈ 7.65 µM) |  |  | 50 (≈ 123 µM) | 3.1 (≈ 7.65 µM) |  |  |  |  |  |  | > 200 | 3.1 (≈ 7.65 µM) | > 200 |  |
| Cn1nnnc1SCC1=C(C(=O)[O-])N2C(=O)[C@@H](NC(=O)C(NC(=O)COCC(=O)[O-])c3ccccc3)[C@H]2SC1.[Na+].[Na+] (stereo partly drawn) | 0.8 | 1.6 | 500 | 250 | 3.1 | 1.6 | 500 | 125 | 8.7 | 125 | 500 | 125 | 0.4 | 3.1 | 200 | 250 |
| Cn1nnnc1SCC1=C(C(=O)[O-])N2C(=O)[C@@H](NC(=O)C(NC(=O)[C@@H]3O[C@@H]3C(=O)[O-])c3ccccc3)[C@H]2SC1.[Na+].[Na+] (mixture of isomers) | 3.1 | 6.3 | > 500 | > 500 | 12.5 | 6.3 | > 500 | 500 | 35 | 500 | 500 | > 500 | 3.1 | 12.5 | 200 | > 500 |
| CC(=O)OCC1=C(C(=O)[O-])N2C(=O)[C@@H](NC(=O)C(NC(=O)[C@@H]3O[C@@H]3C(=O)[O-])c3ccccc3)[C@H]2SC1.[Na+].[Na+] (single isomer, unassigned; diastereomer 2) | 6.3 | 12.5 |  |  | 25 | 6.3 |  |  | 72 |  |  |  | 200 | 12.5 | > 200 |  |
| Cn1nnnc1SCC1=C(C(=O)[O-])N2C(=O)[C@@H](NC(=O)C(NC(=O)CCCC(=O)[O-])c3ccccc3)[C@H]2SC1.[Na+].[Na+] (stereo partly drawn) | 6.3 | 12.5 | > 500 | > 500 | 25 | 6.3 | > 500 | > 500 | 100 | > 500 | > 500 | > 500 | 12.5 | 3.1 | > 200 | > 500 |
| CC(=O)OCC1=C(C(=O)[O-])N2C(=O)[C@@H](NC(=O)C(NC(=O)C3CO3)c3ccccc3)[C@H]2SC1.[Na+] (mixture of isomers) | 12.5 | 25 |  |  | 25 | 12.5 |  |  | 100 |  |  |  | 25 | 1.6 | > 200 |  |
| CC(=O)OCC1=C(C(=O)[O-])N2C(=O)[C@@H](NC(=O)C(NC(=O)C3CCC(C(=O)[O-])O3)c3ccccc3)[C@H]2SC1.[Na+].[Na+] (stereo partly drawn) | 6.3 | 12.5 |  |  | 25 | 12.5 |  |  | 140 |  |  |  | 50 | 6.3 | 200 |  |
